Data as given in ChEMBL document CHEMBL2434966, “Novel N-4-piperazinyl-ciprofloxacin-chalcone hybrids: synthesis, physicochemical properties, anticancer and topoisomerase I and II inhibitory activity” (Eur J Med Chem, 2013).

Legend:
RXF 393 [1] = assay: Growth inhibition of human RXF393 cells after 48 hrs by sulforhodamine B assay; format: functional; details: RXF 393, 48 h; for CC50: read-out: LC50 (the source's name)
Outline: (§1)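 NCI five-dose screen on the full 60-cell-line panel. Cells were given 10-fold dilutions from 10^-4 to 10^-8 M with continuous 48 h exposure, and growth was read by SRB staining. Percent growth was taken from time-zero, control and treated absorbances. GI50, TGI and LC50 were then derived, the GI50 being the concentration that gives a 50% lower net protein increase than control.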

[2] = Growth inhibition of human NCI-ADR-RES cells after 48 hrs by sulforhodamine B assay; format: functional; details: for CC50: read-out: LC50 (the source's name); outline: as §1
NCI-H460 = assay: Growth inhibition of human NCI-H460 cells after 48 hrs by sulforhodamine B assay; format: functional; details: NCI-H460, 48 h; for CC50: read-out: LC50 (the source's name); outline: as §1
OVCAR-4 = assay: Growth inhibition of human OVCAR4 cells assessed as cell growth at 10^-5 M after 48 hrs by sulforhodamine B assay; format: functional; details: OVCAR-4, 48 h, read-out: Activity
Outline: (§2)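 NCI 60-cell-line primary one-dose screen. Cells were exposed to a single 10^-5 M concentration for 48 h. The end point was sulforhodamine B protein staining, read spectrophotometrically. Results are reported as percent growth of treated cells relative to untreated control cells.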

RXF 393 [3] = assay: Growth inhibition of human RXF393 cells assessed as cell growth at 10^-5 M after 48 hrs by sulforhodamine B assay; format: functional; details: RXF 393, 48 h, read-out: Activity; outline: as §2
786-0 = assay: Growth inhibition of human 786-0 cells assessed as cell growth at 10^-5 M after 48 hrs by sulforhodamine B assay; format: functional; details: 786-0, 48 h, read-out: Activity
Outline: (§3)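 NCI 60-cell-line primary screen. Single concentration of 10^-5 M, 48 h incubation. End point by sulforhodamine B protein staining read spectrophotometrically. Reported as percent growth of treated cells relative to untreated control cells.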

COLO 205 = assay: Growth inhibition of human COLO205 cells assessed as cell growth at 10^-5 M after 48 hrs by sulforhodamine B assay; format: functional; details: COLO 205, 48 h, read-out: Activity; outline: as §3
HCT-15 = assay: Growth inhibition of human HCT15 cells assessed as cell growth at 10^-5 M after 48 hrs by sulforhodamine B assay; format: functional; details: HCT-15, 48 h, read-out: Activity; outline: as §3
CAKI-1 = assay: Growth inhibition of human CAKI-1 cells assessed as cell growth at 10^-5 M after 48 hrs by sulforhodamine B assay; format: functional; details: CAKI-1, 48 h, read-out: Activity; outline: as §3
RPMI-8226 = assay: Growth inhibition of human RPMI8226 cells after 48 hrs by sulforhodamine B assay; format: functional; details: RPMI-8226, 48 h; for CC50: read-out: LC50 (the source's name); outline: as §1
HT-29 = assay: Growth inhibition of human HT-29 cells assessed as cell growth at 10^-5 M after 48 hrs by sulforhodamine B assay; format: functional; details: HT-29, 48 h, read-out: Activity; outline: as §3
PC-3 = assay: Growth inhibition of human PC3 cells assessed as cell growth at 10^-5 M after 48 hrs by sulforhodamine B assay; format: functional; details: PC-3, 48 h, read-out: Activity; outline: as §2
OVCAR-3 = assay: Growth inhibition of human OVCAR3 cells assessed as cell growth at 10^-5 M after 48 hrs by sulforhodamine B assay; format: functional; details: OVCAR-3, 48 h, read-out: Activity; outline: as §2
NCI-H226 [4] = assay: Growth inhibition of human NCI-H226 cells after 48 hrs by sulforhodamine B assay; format: functional; details: NCI-H226, 48 h; for CC50: read-out: LC50 (the source's name); outline: as §1
OVCAR-8 [5] = assay: Growth inhibition of human OVCAR8 cells assessed as cell growth at 10^-5 M after 48 hrs by sulforhodamine B assay; format: functional; details: OVCAR-8, 48 h, read-out: Activity; outline: as §2
HOP-62 = assay: Growth inhibition of human HOP62 cells assessed as cell growth at 10^-5 M after 48 hrs by sulforhodamine B assay; format: functional; details: HOP-62, 48 h, read-out: Activity; outline: as §3
SR = assay: Growth inhibition of human SR cells after 48 hrs by sulforhodamine B assay; format: functional
Outline: (§4)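 NCI 60-cell panel, five concentrations (10-fold dilutions, 0.01–100 µM), 48 h continuous exposure; SRB protein stain read spectrophotometrically. Percent growth from time-zero, untreated-control and treated absorbances. GI50 is the concentration giving 50% lower net protein increase than control. Values beyond the tested range are reported as more or less than the highest or lowest concentration.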

Malme-3M = assay: Growth inhibition of human MALME-3M cells assessed as cell growth at 10^-5 M after 48 hrs by sulforhodamine B assay; format: functional; details: read-out: Activity; outline: as §3
UACC-62 = assay: Growth inhibition of human UACC62 cells assessed as cell growth at 10^-5 M after 48 hrs by sulforhodamine B assay; format: functional; details: UACC-62, 48 h, read-out: Activity
Outline: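 NCI primary one-dose screen: single concentration of 10^-5 M added to culture, 48 h incubation, SRB protein-dye endpoint. Percent growth of treated cells measured spectrophotometrically against untreated controls.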

OVCAR-8 [6] = assay: Growth inhibition of human OVCAR8 cells after 48 hrs by sulforhodamine B assay; format: functional; details: OVCAR-8, 48 h; for CC50: read-out: LC50 (the source's name); outline: as §1
NCI-H226 [7] = assay: Growth inhibition of human NCI-H226 cells assessed as cell growth at 10^-5 M after 48 hrs by sulforhodamine B assay; format: functional; details: NCI-H226, 48 h, read-out: Activity; outline: as §2
[8] = Growth inhibition of human HCC2998 cells after 48 hrs by sulforhodamine B assay; format: functional; details: HCC 2998, 48 h; for CC50: read-out: LC50 (the source's name)
Outline: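 NCI 60-panel five-dose test at 10-fold dilutions, 10^-4 to 10^-8 M, with 48 h continuous exposure and SRB protein read-out. Percent growth derived from time-zero, untreated-control and treated absorbances. GI50 is the concentration where [(Ti-Tz)/(C-Tz)]×100 = 50. TGI is taken at Ti = Tz. LC50 is taken at [(Ti-Tz)/Tz]×100 = -50.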

UACC-257 = assay: Growth inhibition of human UACC257 cells after 48 hrs by sulforhodamine B assay; format: functional; details: UACC-257, 48 h; for CC50: read-out: LC50 (the source's name); outline: as §4
[9] = target: DNA topoisomerase 2-alpha (Homo sapiens) (UniProt P11388); assay: Inhibition of human topoisomerase 2alpha-mediated relaxation of supercoiled pBR322 DNA at 100 uM after 30 mins by agarose gel electrophoresis relative to control
Sequence of DNA topoisomerase 2-alpha (Homo sapiens) (P11388 whole entry): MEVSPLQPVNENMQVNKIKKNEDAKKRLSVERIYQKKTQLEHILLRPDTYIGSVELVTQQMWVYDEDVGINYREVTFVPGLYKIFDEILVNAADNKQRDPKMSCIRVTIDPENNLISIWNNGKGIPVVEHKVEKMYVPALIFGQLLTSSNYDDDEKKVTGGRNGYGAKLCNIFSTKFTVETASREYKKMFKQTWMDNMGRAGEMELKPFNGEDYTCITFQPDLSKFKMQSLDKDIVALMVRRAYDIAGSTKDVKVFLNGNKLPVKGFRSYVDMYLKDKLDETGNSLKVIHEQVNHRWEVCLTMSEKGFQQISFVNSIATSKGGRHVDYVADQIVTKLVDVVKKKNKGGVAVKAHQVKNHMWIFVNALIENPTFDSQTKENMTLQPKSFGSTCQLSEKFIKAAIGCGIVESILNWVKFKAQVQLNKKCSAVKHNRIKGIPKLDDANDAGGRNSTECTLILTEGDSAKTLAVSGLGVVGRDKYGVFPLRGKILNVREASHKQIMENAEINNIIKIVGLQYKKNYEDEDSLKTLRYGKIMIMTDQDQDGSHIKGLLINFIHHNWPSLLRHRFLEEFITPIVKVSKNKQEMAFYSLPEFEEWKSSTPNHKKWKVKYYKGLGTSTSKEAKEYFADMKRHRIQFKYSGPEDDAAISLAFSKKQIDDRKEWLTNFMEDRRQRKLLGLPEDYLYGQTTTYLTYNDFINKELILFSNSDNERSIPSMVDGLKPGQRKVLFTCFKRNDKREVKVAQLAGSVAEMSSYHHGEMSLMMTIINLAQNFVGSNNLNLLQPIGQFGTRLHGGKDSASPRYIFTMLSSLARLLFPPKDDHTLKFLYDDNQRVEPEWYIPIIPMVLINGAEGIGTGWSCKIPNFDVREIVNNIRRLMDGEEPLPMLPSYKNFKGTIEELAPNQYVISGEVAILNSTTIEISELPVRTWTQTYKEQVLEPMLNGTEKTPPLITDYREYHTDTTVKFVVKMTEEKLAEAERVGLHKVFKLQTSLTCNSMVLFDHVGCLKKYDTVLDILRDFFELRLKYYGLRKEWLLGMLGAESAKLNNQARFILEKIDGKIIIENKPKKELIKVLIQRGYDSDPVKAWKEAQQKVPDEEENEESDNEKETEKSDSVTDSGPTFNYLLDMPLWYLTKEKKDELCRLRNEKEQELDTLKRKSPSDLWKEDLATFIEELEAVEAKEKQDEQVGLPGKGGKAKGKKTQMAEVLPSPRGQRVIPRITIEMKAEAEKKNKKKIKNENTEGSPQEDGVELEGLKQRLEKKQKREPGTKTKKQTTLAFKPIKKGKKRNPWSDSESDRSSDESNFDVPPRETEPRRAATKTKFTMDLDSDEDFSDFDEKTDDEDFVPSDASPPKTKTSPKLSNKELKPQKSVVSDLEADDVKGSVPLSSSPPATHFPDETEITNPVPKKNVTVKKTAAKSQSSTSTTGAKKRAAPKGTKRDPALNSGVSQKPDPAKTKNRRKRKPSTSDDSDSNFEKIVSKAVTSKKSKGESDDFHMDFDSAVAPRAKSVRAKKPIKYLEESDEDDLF
Outline: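 Human topo IIα (1 unit) with 200 ng supercoiled pBR322 in Tris-HCl pH 7.9, 50 mM NaCl, 5 mM MgCl2, 1 mM EDTA, 1 mM ATP, BSA, 30 min at 30 °C. DMSO was matched in the enzyme-only control. Stopped with EDTA; 1% agarose/TAE gel, ethidium stain, supercoiled band quantified by UV imaging. Etoposide was the positive control.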

## COc1cc(/C=C/C(=O)c2ccc(NC(=O)CN3CCN(c4cc5c(cc4F)c(=O)c(C(=O)O)cn5C4CC4)CC3)cc2)cc(OC)c1OC
RXF 393 [1]
  GI50: 340 nM
  TGI: 1060 nM
  CC50: 3.47 µM
[2]
  GI50: 57.6 µM
  TGI: > 100 µM
  CC50: > 100 µM
NCI-H460
  GI50: 370 nM
  TGI: 3.79 µM
  CC50: > 100 µM
OVCAR-4
  growth at 10 µM: 16.4%
RXF 393 [3]
  growth at 10 µM: -87.6%
786-0
  growth at 10 µM: -67.8%
COLO 205
  growth at 10 µM: -12.8%
HCT-15
  growth at 10 µM: 18.2%
CAKI-1
  growth at 10 µM: 57.2%
RPMI-8226
  GI50: 290 nM
  TGI: 0.77 µM
  CC50: > 100 µM
HT-29
  growth at 10 µM: -3.37%
PC-3
  growth at 10 µM: 21.5%
OVCAR-3
  growth at 10 µM: -25.8%
NCI-H226 [4]
  GI50: 0.95 µM
  TGI: 26 µM
  CC50: > 100 µM
OVCAR-8 [5]
  growth at 10 µM: 4.74%
HOP-62
  growth at 10 µM: 4.38%
SR
  GI50: 210 nM
  LC50 (concentration killing 50% of cells): > 100 µM
  TGI: > 100 µM
Malme-3M
  growth at 10 µM: 31.4%
UACC-62
  growth at 10 µM: -23.5%
OVCAR-8 [6]
  GI50: 340 nM
  TGI: 26.7 µM
  CC50: > 100 µM
NCI-H226 [7]
  growth at 10 µM: -9.81%
[8]
  GI50: 2.76 µM
  TGI: 11.4 µM
  CC50: > 100 µM
UACC-257
  GI50: 1420 nM
  TGI: 65.4 µM
  CC50: > 100 µM
[9]
  inhibition: 5.2%

## O=C(CN1CCN(c2cc3c(cc2F)c(=O)c(C(=O)O)cn3C2CC2)CC1)Nc1ccc(C(=O)/C=C/c2ccccc2)cc1
RXF 393 [1]
  GI50: 2500 nM
  TGI: > 100000 nM
  CC50: > 100 µM
[2]
  GI50: 9.75 µM
  TGI: > 100 µM
  CC50: > 100 µM
NCI-H460
  GI50: 3170 nM
  TGI: > 100 µM
  CC50: > 100 µM
OVCAR-4
  growth at 10 µM: 86.4%
RXF 393 [3]
  growth at 10 µM: 41.7%
786-0
  growth at 10 µM: 23.2%
COLO 205
  growth at 10 µM: 108%
HCT-15
  growth at 10 µM: 56.8%
CAKI-1
  growth at 10 µM: 73.1%
RPMI-8226
  GI50: 2520 nM
  TGI: 6.73 µM
  CC50: > 100 µM
HT-29
  growth at 10 µM: 11.4%
PC-3
  growth at 10 µM: 55.2%
OVCAR-3
  growth at 10 µM: 54.9%
NCI-H226 [4]
  GI50: 6.83 µM
  TGI: > 100 µM
  CC50: > 100 µM
OVCAR-8 [5]
  growth at 10 µM: 6.3%
HOP-62
  growth at 10 µM: 59.4%
SR
  GI50: 1540 nM
  LC50 (concentration killing 50% of cells): > 100 µM
  TGI: 6.1 µM
Malme-3M
  growth at 10 µM: 51%
UACC-62
  growth at 10 µM: 35.5%
OVCAR-8 [6]
  GI50: 3070 nM
  TGI: > 100 µM
  CC50: > 100 µM
NCI-H226 [7]
  growth at 10 µM: 57.4%
[8]
  GI50: 39.6 µM
  TGI: > 100 µM
  CC50: > 100 µM
UACC-257
  GI50: 3900 nM
  TGI: 90.8 µM
  CC50: > 100 µM
[9]
  inhibition: 35.7%
